Assay results: ChEMBL document CHEMBL2321684, “Novel hybrids of optically active ring-opened 3-n-butylphthalide derivative and isosorbide as potential anti-ischemic stroke agents” (J Med Chem, 2013)
Calls of active or inactive are those of the source. The rule behind the calls is not given here.

Tests used:
Mus musculus [1] = experiment: Antithrombotic activity in Swiss ICR mouse assessed as inhibition of collagen/adrenaline-induced acute systemic vascular thromboembolism at 160 mg/kg, po administered for 7 days prior to collagen/adrenaline-challenge measured up to 15 mins relative to control; format: functional, organism-based; set-up: dose 160 mg/kg
In short: (§1)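 Male Swiss ICR mice (30−35 g), n = 15 per group, dosed by gavage daily for 7 days in DMSO vehicle. Two hours after the last dose, mice received collagen (0.21 mg/kg) plus adrenaline (44.5 μg/kg) iv. Survival was monitored for 15 min and reported as % surviving.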

[2] = Stability in artificial intestinal juice assessed as compound remaining at pH 6.8 measured immediately by HPLC analysis; format: physicochemical; conditions: simulated gi fluid
Rattus norvegicus [3] = experiment: (§2) Antiischemic activity in Sprague-Dawley rat assessed as reduction in middle cerebral artery occlusion-induced water content in brain at 80 mg/kg administered via gavage for 7 days prior to middle cerebral artery occlusion-challenge measured after 24 hrs relative to control; format: functional, organism-based; set-up: dose 80 mg/kg
In short: (§3)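 Male SD rats (280−320 g), n = 12 per group, dosed by gavage daily for 7 days in 0.5% CMC-Na vehicle. Sham animals received vehicle only. Two hours after the last dose, rats were anesthetized with chloral hydrate (300 mg/kg ip) and given MCAO for 2 h, then reperfused. Body temperature was held at 37 °C. All endpoints were read at 24 h post reperfusion.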

Platelet = experiment: Antiplatelet aggregation activity in rabbit platelets assessed as inhibition of ADP-induced platelet aggregation at 0.1 mM incubated for 5 mins prior to ADP-challenge measured within 5 mins by turbidimetric analysis; format: functional, cell-based; conditions: Oryctolagus cuniculus
In short: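 Rabbit carotid blood was citrated (3.8%, 9:1). PRP was adjusted with PPP to 400−450 × 10⁹ platelets/L. PRP was preincubated with compound or DMSO for 5 min at 37 °C, then aggregation was induced with ADP at 10 μM. Maximum aggregation rate was recorded over 5 min using Born's turbidimetry. Inhibition % was calculated versus vehicle; n = 6, mean ± SD.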

Rattus norvegicus [4] = experiment: Antiischemic activity in Sprague-Dawley rat assessed as reduction in middle cerebral artery occlusion-induced neurological deficit scores at 80 mg/kg administered via gavage for 7 days prior to middle cerebral artery occlusion-challenge measured after 24 hrs relative to control; format: functional, organism-based; set-up: dose 80 mg/kg; in short: as §3
Mus musculus [5] = experiment: Antithrombotic activity in Swiss ICR mouse assessed as inhibition of collagen/adrenaline-induced acute systemic vascular thromboembolism at 680 mg/kg, po administered for 7 days prior to collagen/adrenaline-challenge measured up to 15 mins relative to control; format: functional, organism-based; set-up: dose 680 mg/kg; in short: as §1
Rattus norvegicus [6] = experiment: as §2, with “infarct size” for “water content”, “hrs by triphenyltetrazolium chloride assay” for “hrs”; format: functional, organism-based; set-up: dose 80 mg/kg; in short: as §3
Rattus norvegicus [7] = experiment: Antithrombotic activity in Sprague-Dawley rat assessed as reduction in arteriovenous shunt-induced dry thrombus weight at 80 mg/kg, administered via gavage for 7 days prior to arteriovenous shunt-challenge measured up to 15 mins relative to control; format: functional, organism-based; set-up: dose 80 mg/kg
In short: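 Male SD rats (250−280 g), n = 12 per group, dosed by gavage daily for 7 days in 0.5% CMC-Na. Two hours after the last dose, rats were anesthetized with chloral hydrate (300 mg/kg ip). A saline-filled 14 cm polyethylene catheter holding a 6 cm silk thread linked the left jugular vein and right carotid artery for 15 min. The thrombus was then weighed wet and dry. Results are mean ± SD, analysed by ANOVA/Tukey.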

[8] = Antiplatelet aggregation activity in rabbit platelets assessed as inhibition of ADP-induced platelet aggregation incubated for 5 mins prior to ADP-challenge measured within 5 mins by Born's turbidimetric analysis; format: functional, cell-based; conditions: Oryctolagus cuniculus
[9] = Biodistribution in ICR mouse brain at 680 mg/kg, po after 0.5 hrs by HPLC analysis; format: ADME, organism-based; set-up: dose 680 mg/kg, route oral; conditions: read-out: Drug uptake
In short: (§4)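 Male ICR mice (30−35 g), n = 6 per time point, were given a single 680 mg/kg gavage dose and sacrificed at 0.5, 1, 2, 4 and 8 h. Brains were rinsed, weighed and homogenized in 3 volumes of saline. Plasma and homogenate were precipitated with 3 volumes of acetonitrile.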

[10] = Biodistribution in ICR mouse brain at 680 mg/kg, po after 4 hrs by HPLC analysis; format: ADME, organism-based; set-up: dose 680 mg/kg, route oral; conditions: read-out: Drug uptake; in short: as §4
Rattus norvegicus [11] = experiment: Antiischemic activity in Sprague-Dawley rat assessed as reduction in middle cerebral artery occlusion-induced necrosis in neurons at 340 mg/kg administered via gavage for 7 days prior to middle cerebral artery occlusion-challenge measured after 24 hrs by microscopic analysis; format: functional, organism-based; set-up: dose 340 mg/kg; in short: as §3
[12] = Plasma concentration in ICR mouse at 680 mg/kg, po after 1 hrs by HPLC analysis; format: ADME, organism-based; set-up: dose 680 mg/kg, route oral; in short: as §4
[13] = Plasma concentration in ICR mouse at 680 mg/kg, po after 4 hrs by HPLC analysis; format: ADME, organism-based; set-up: dose 680 mg/kg, route oral; in short: as §4
[14] = Biodistribution in ICR mouse brain at 680 mg/kg, po after 1 hr by HPLC analysis; format: ADME, organism-based; set-up: dose 680 mg/kg, route oral; conditions: read-out: Drug uptake; in short: as §4

CCCC[C@H](OC(=O)CN1CCN(C)CC1)c1ccccc1C(=O)O[C@H]1CO[C@H]2[C@@H]1OC[C@H]2OC(=O)c1ccccc1[C@H](CCCC)OC(=O)CN1CCN(C)CC1
Activity (Mus musculus [1]): Active
Stability [2]: 4.97 µM
Activity (Rattus norvegicus [3]): Active
inhibition (Platelet): Active
Activity (Rattus norvegicus [4]): Active
Activity (Mus musculus [5]): Active
Activity (Rattus norvegicus [6]): Active
Activity (Rattus norvegicus [7]): Active
IC50 [8]: 70 µM
concentration at 0.5 h [9]: 408 ng/mL
concentration at 4 h [10]: 54.3 ng/mL
Activity (Rattus norvegicus [11]): Active
concentration at 1 h [12]: 241 ng/mL
concentration at 4 h [13]: 126 ng/mL
concentration at 1 h [14]: 260 ng/mL
